One assay deals with H460^R231Q. The following applies: R231Q group, in vivo; cited from earlier work.
In assay [1] the test system is H3K27me3, H3K9me2, H3K4me1 and H3K36me2 levels. Nature of the assay: WB analysis of common histone H3 modifications in H460^R231Q cells. In kind it is cell-based, human. As to conditions: Fig. 7. The method in brief: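 H460^R231Q cells were treated with test compound alongside an SGC0946 positive control. Histone extracts (or RIPA lysates with protease/phosphatase inhibitors) were quantified by BCA, separated on 8–15% SDS-PAGE and blotted to PVDF. Blots were probed for H3K27me3, H3K9me2, H3K4me1 and H3K36me2 and detected by ECL on X-ray film. Membranes were stripped and reprobed for proteins of similar size.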

A further assay concerns H460^WT cells. Nature of the assay: Cell proliferation assay. In kind it is cell-based. The following applies: Homo sapiens, 72 h, read-out: H460^WT (IC50, μmol/L). In outline:
(§1)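 Human NCI-H460 NSCLC cells engineered to express wild-type or R231Q DOT1L (aa 1–416) were grown in RPMI 1640 with 10% FBS. Cells were seeded in 96-well plates and exposed to a range of test compound concentrations for 72 h at 37 °C, 5% CO₂. Growth was read by CCK-8 on a plate reader, and IC50 values were derived from the dose–response.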

For another assay, the target named is DOT1L^WT (Homo sapiens, UniProt Q8TEK3). Nature of the assay: DOT1L^WT methyltransferase assay. In kind it is biochemical. The method in brief: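 Commercial wild-type DOT1L was preincubated with test compound, 1% DMSO vehicle or SGC0946 positive control for 15 min at 25 °C. Nucleosomes plus SAM were added for 60 min, then detection buffer for 10 min, then anti-SAH-Lumi4-Tb and SAH-d2 for 60 min, all at 25 °C. The TR-FRET 665/620 nm ratio was read. % inhibition was scaled between vehicle and positive control; dose–response in duplicate, fitted for IC50.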

The test system of the next assay is H460^WT. As to conditions: WT group, in vivo; cited from earlier work.
Another assay concerns H460^R231Q cells. Nature of the assay: Cell proliferation assay. The following applies: Homo sapiens, 72 h, read-out: H460^R231Q (IC50, μmol/L). In kind it is cell-based, human. In outline:
as §1

Assay [2] relates to DOT1L^R231Q mediated H3K79me2 level in H460^R231Q cells. Nature of the assay: Quantitative Western blot analysis of H3K79me2 level in H460^R231Q cells. In kind it is cell-based, human. The following applies: H460^R231Q cells, Fig. 7. In outline:
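H460^R231Q cells were treated with test compound, and histones were extracted with a total histone extraction kit; protein was quantified by BCA. Extracts were resolved on 8–15% SDS-PAGE, transferred to PVDF and probed for H3K79me2 and histone H3, with ECL/X-ray film detection. Band densities were quantified, and H3K79me2 was normalised to H3. The dimethylation index was the compound value divided by the SGC0946 (positive control) value.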

The structures appear in SMILES notation.

Chain of DOT1L^WT (Q8TEK3 whole entry): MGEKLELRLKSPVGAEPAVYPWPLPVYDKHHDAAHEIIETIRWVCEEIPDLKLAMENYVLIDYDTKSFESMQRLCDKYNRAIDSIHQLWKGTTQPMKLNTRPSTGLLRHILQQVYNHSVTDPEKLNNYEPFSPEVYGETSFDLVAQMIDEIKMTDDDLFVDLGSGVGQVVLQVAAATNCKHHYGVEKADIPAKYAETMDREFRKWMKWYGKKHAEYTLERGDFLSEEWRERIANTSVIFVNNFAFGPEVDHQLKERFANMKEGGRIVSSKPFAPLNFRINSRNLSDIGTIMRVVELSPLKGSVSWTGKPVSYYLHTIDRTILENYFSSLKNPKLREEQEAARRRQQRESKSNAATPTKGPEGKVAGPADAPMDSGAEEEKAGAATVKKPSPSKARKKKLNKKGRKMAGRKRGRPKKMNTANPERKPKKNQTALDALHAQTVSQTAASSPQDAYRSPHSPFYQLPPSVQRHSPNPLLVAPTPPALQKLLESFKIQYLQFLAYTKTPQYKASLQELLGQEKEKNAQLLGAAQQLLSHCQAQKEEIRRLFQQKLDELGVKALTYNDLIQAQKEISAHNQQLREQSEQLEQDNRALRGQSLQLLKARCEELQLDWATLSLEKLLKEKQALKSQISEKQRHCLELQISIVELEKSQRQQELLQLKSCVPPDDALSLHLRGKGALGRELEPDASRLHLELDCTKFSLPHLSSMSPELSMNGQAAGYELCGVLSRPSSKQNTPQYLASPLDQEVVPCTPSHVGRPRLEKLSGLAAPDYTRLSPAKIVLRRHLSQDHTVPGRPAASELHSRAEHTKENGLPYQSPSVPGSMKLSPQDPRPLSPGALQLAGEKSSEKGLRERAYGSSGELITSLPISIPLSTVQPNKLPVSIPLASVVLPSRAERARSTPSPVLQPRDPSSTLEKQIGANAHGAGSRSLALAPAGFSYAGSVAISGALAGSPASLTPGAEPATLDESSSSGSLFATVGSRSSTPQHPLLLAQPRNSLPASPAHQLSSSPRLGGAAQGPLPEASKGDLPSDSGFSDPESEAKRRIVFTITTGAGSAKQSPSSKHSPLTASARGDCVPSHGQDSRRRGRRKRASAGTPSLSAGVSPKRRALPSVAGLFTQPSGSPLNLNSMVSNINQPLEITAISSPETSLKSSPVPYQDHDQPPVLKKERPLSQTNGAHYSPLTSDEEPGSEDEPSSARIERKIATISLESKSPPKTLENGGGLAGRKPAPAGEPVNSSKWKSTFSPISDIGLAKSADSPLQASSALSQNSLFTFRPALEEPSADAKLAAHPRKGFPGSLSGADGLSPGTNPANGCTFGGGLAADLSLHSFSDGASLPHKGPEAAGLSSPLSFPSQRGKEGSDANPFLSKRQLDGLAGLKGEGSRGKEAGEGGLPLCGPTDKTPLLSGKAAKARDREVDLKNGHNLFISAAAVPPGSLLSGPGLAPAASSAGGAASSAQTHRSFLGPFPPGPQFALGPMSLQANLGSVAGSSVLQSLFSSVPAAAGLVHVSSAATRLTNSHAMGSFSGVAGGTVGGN

On to `CC(C)N(CCCNC(=O)Nc1ccc(C(C)(C)C)cc1)C[C@H]1O[C@@H](n2cc(Br)c3c(N)ncnc32)[C@H](O)[C@@H]1O` [SGC0946], for which the figures for the TGI with H460^R231Q and with H460^WT were 26.5% and 44.4%, respectively. The “H3K27me3, H3K9me2, H3K4me1 and H3K36me2 levels” value in assay [1] is on record as “remained relatively unchanged”. For the same compound, the IC50 came to 9.18 ± 0.11 µmol/L in the assay with H460^WT cells, 0.0184 µM at DOT1L^WT and 38 ± 5.24 µmol/L in the assay with H460^R231Q cells. Also, the “H3K79me2 level (WB of common histone H3 modifications)” value in assay [2] is on record as “decrease”.

(Values after PMC11365375 (Acta Pharmaceutica Sinica. B, 2024).)
